pEC50, pIC50: −log10 of the molar value.
Tests used:
[1] = Inhibitory concentration against ACPD-sensitive radioligand [3H]glutamate binding to Group II Metabotropic glutamate receptor in rat forebrain membranes; type: cell membranes, Membrane
In short: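 Rat forebrain membranes; displacement of ACPD-sensitive [3H]glutamate binding (10 nM radioligand).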

[2] = target: Glutamate receptor ionotropic, kainate; assay: Inhibitory concentration against radioligand [3H]-Kainate binding to Ionotropic glutamate receptor kainate in rat forebrain membranes; type: cell membranes, Membrane
In short: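 Rat forebrain membranes; displacement of [3H]kainate (5 nM) binding. Compounds screened at concentrations up to 100 µM (triplicate analysis at 1, 10 and 100 µM).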

[3] = target: Glutamate NMDA receptor; assay: Inhibitory concentration against radioligand [3H]CGS-19,755 binding to N-methyl-D-aspartate glutamate receptor in rat forebrain membranes; type: cell membranes, Membrane
In short: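 Rat forebrain membranes; displacement of [3H]CGS19755 (10 nM) binding. Compounds screened at concentrations up to 100 µM (triplicate analysis at 1, 10 and 100 µM).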

[4] = organism: Rattus norvegicus; assay: Compound was evaluated by measuring the ability to influence forskolin-stimulated cAMP formation in adult rat cerebral cortical slices; type: functional
In short: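 Adult rat cerebral cortical slices; cAMP formation stimulated with forskolin (30 µM), and suppression of that cAMP formation measured. EC50 values derived from concentration-response curves.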

[5] = organism: Rattus norvegicus; assay: Compound was evaluated by measuring the ability to influence stimulated basal [3H]-IP formation in adult rat cerebral cortical slices.; type: functional
In short: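 Rat cerebral cortical slices labeled for [3H]phosphoinositide hydrolysis; accumulation of tritiated inositol monophosphates ([3H]IP) measured against basal levels. Concentrations tested up to 300 µM.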

[6] = organism: Mus musculus; assay: Oral effective dose evaluated in mice by mouse limbic seizure assay; type: functional, Limbic system
In short: (§1)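 Male NIH Swiss mice (20-25 g) given test drug ip or po 30 min before unilateral intracerebral 1S,3R-ACPD (400 nmol), injected 2 mm lateral to bregma at 3.7 mm depth. Scored as the number of animals showing limbic seizures (clonic forelimb contractions, rearing, falling) during the observation period. ED50 in mg/kg.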

[7] = organism: Mus musculus; assay: Oral effective dose was evaluated in mice by automated elevated plus-maze assay; type: functional
In short: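 Male NIH Swiss mice (20-35 g), acclimated ≥3 days on a 12 h light/dark cycle, dosed 30 min before a 5-min test on an automated elevated plus maze. Mice started on the closed platform; closed arm, open arm and nosepoke counts recorded. Dose-response for open arm activity gives the ED50 (mg/kg).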

[8] = tested on: Mus musculus; assay: Intraperitoneal effective dose evaluated in mice by mouse limbic seizure assay; type: functional, Limbic system; in short: as §1
[9] = target: Glutamate receptor ionotropic, AMPA (Rattus norvegicus, UniProt P19490+P19491+P19492+P19493); assay: Inhibitory concentration against radioligand [3H]AMPA binding to Ionotropic glutamate receptor AMPA in rat forebrain membranes; type: cell membranes, Membrane

SMILES	pIC50 [1]	pIC50 [2]	pIC50 [3]	pEC50 ([4]; Rattus norvegicus)	pEC50 [5]	pEC50 [4]	pIC50 [9]	ED50 [6] [mg/kg]	ED50 [7] [mg/kg]	ED50 [8] [mg/kg]
N[C@H](C(=O)O)[C@H]1C[C@@H]1C(=O)O	6.34	< 4.00	< 4.00	5.96	4.60					
N[C@@]1(C(=O)O)CC[C@H]2[C@H](C(=O)O)[C@H]21 (racemic)	6.50					7.07				

Further lines, with some results ahead:

pIC50 [1]	pIC50 [2]	pIC50 [3]	pEC50 ([4]; Rattus norvegicus)	pEC50 [5]	pEC50 [4]	pIC50 [9]	SMILES	ED50 [6] [mg/kg]	ED50 [7] [mg/kg]	ED50 [8] [mg/kg]
6.74				< 3.52	7.26		N[C@@]1(C(=O)O)CC[C@H]2[C@H](C(=O)O)[C@H]21 (stereo in doubt; (+)-9)	45.6	0.5	17
< 4.00	< 4.00	< 4.00			< 3.52	< 4.00	N[C@@]1(C(=O)O)CC[C@H]2[C@H](C(=O)O)[C@H]21 (stereo in doubt; (-)-9)			> 100
< 4.00	< 4.00	4.20				< 4.00	N[C@]1(C(=O)O)CC[C@H]2[C@H](C(=O)O)[C@H]21 (racemic)			
